Measured values reported in ChEMBL document CHEMBL5058577, “EUbOPEN Chemogenomics Library 2 (Multiplex)” (2022).

System: Fibroblast
Experiment: Multiplex assay against human fibroblast
Format: toxicity, cell-based
Summary of the method: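 Live cells carried four stains from seeding: Hoechst33342, BioTracker Green Microtubule Cytoskeleton Dye, MitoTracker Red and Annexin V Alexa Fluor 680. They were imaged on a CQ1 microscope at 37°C and 5% CO2 after compound addition. Using CellPathfinder machine-learning gating, cells were split into Hoechst high-intensity objects or normal cells, normal cells into healthy, pyknosed or fragmented nuclei, and pyknosed cells into mitotic or apoptotic; tubulin, mitochondrial-mass and membrane-permeability phenotypes are per cents of healthy-nucleus cells.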

[1] = 12 h, 1 µM, compound concentration 1 uM, replicate 1
[2] = 12 h, 1 µM, compound concentration 1 uM, replicate 2
[3] = 12 h, 10 µM, compound concentration 10 uM, replicate 1
[4] = 12 h, 10 µM, compound concentration 10 uM, replicate 2
[5] = 24 h, 1 µM, compound concentration 1 uM, replicate 1
[6] = 24 h, 1 µM, compound concentration 1 uM, replicate 2
[7] = 24 h, 10 µM, compound concentration 10 uM, replicate 1
[8] = 24 h, 10 µM, compound concentration 10 uM, replicate 2
[9] = 48 h, 1 µM, compound concentration 1 uM, replicate 1
[10] = 48 h, 1 µM, compound concentration 1 uM, replicate 2
[11] = 48 h, 10 µM, compound concentration 10 uM, replicate 1
[12] = 48 h, 10 µM, compound concentration 10 uM, replicate 2

For `O=C(NCC(=O)N1CC[C@H](N[C@H]2CC[C@@](O)(c3ccc(-c4ncccn4)cn3)CC2)C1)c1cccc(C(F)(F)F)c1` [PF-4136309], the “Population Apoptotic (%)” value [1] was 53%, the “Population Fragmented Nuclei (%)” value [1] was 13% and the “Population Healthy Nuclei (%)” value [1] was 63%. The “Population Hoechst High Intensity Objects (%)” value [1] was 2%, the “Population Membrane Permeable-Phenotype (%)” value [1] was 1% and the “Population Mitochondria Different-Phenotype (%)” value [1] was 4%. For the same compound, the “Population Mitotic Cells (%)” value [1] was 46%, the “Population Normal (%)” value [1] was 97% and the “Population Pyknosed Nuclei (%)” value [1] was 23%. The “Population Tubulin-Different-Phenotype (%)” value [1] was 28%, the “Total Cell Count” value [1] was 142 and the “Population Apoptotic (%)” value [2] was 22%. The “Population Fragmented Nuclei (%)” value [2] was 25%, the “Population Healthy Nuclei (%)” value [2] was 52% and the “Population Hoechst High Intensity Objects (%)” value [2] was 5%. The “Population Membrane Permeable-Phenotype (%)” value [2] was 13%, the “Population Mitochondria Different-Phenotype (%)” value [2] was 7% and the “Population Mitotic Cells (%)” value [2] was 77%. The “Population Normal (%)” value [2] was 94%, the “Population Pyknosed Nuclei (%)” value [2] was 21% and the “Population Tubulin-Different-Phenotype (%)” value [2] was 60%. The “Total Cell Count” value [2] was 152, the “Population Apoptotic (%)” value [3] was 60% and the “Population Fragmented Nuclei (%)” value [3] was 18%. The “Population Healthy Nuclei (%)” value [3] was 69%, the “Population Hoechst High Intensity Objects (%)” value [3] was 2% and the “Population Membrane Permeable-Phenotype (%)” value [3] was 0%. The “Population Mitochondria Different-Phenotype (%)” value [3] was 11%, the “Population Mitotic Cells (%)” value [3] was 40% and the “Population Normal (%)” value [3] was 97%. The “Population Pyknosed Nuclei (%)” value [3] was 12%, the “Population Tubulin-Different-Phenotype (%)” value [3] was 46% and the “Total Cell Count” value [3] was 210. For the same compound, the “Population Apoptotic (%)” value [4] was 25%, the “Population Fragmented Nuclei (%)” value [4] was 24% and the “Population Healthy Nuclei (%)” value [4] was 52%. The “Population Hoechst High Intensity Objects (%)” value [4] was 5%, the “Population Membrane Permeable-Phenotype (%)” value [4] was 4% and the “Population Mitochondria Different-Phenotype (%)” value [4] was 6%. The “Population Mitotic Cells (%)” value [4] was 75%, the “Population Normal (%)” value [4] was 94% and the “Population Pyknosed Nuclei (%)” value [4] was 23%. For the same compound, the “Population Tubulin-Different-Phenotype (%)” value [4] was 44%, the “Total Cell Count” value [4] was 128 and the “Population Apoptotic (%)” value [5] was 61%. The “Population Fragmented Nuclei (%)” value [5] was 14%, the “Population Healthy Nuclei (%)” value [5] was 60% and the “Population Hoechst High Intensity Objects (%)” value [5] was 2%. The “Population Membrane Permeable-Phenotype (%)” value [5] was 1%, the “Population Mitochondria Different-Phenotype (%)” value [5] was 4% and the “Population Mitotic Cells (%)” value [5] was 38%. The “Population Normal (%)” value [5] was 97%, the “Population Pyknosed Nuclei (%)” value [5] was 25% and the “Population Tubulin-Different-Phenotype (%)” value [5] was 32%. The “Total Cell Count” value [5] was 139, the “Population Apoptotic (%)” value [6] was 45% and the “Population Fragmented Nuclei (%)” value [6] was 33%. For the same compound, the “Population Healthy Nuclei (%)” value [6] was 52%, the “Population Hoechst High Intensity Objects (%)” value [6] was 4% and the “Population Membrane Permeable-Phenotype (%)” value [6] was 16%. The “Population Mitochondria Different-Phenotype (%)” value [6] was 1%, the “Population Mitotic Cells (%)” value [6] was 55% and the “Population Normal (%)” value [6] was 95%. The “Population Pyknosed Nuclei (%)” value [6] was 14%, the “Population Tubulin-Different-Phenotype (%)” value [6] was 52% and the “Total Cell Count” value [6] was 148. For the same compound, the “Population Apoptotic (%)” value [7] was 36%, the “Population Fragmented Nuclei (%)” value [7] was 15% and the “Population Healthy Nuclei (%)” value [7] was 72%. For the same compound, the “Population Hoechst High Intensity Objects (%)” value [7] was 3%, the “Population Membrane Permeable-Phenotype (%)” value [7] was 0% and the “Population Mitochondria Different-Phenotype (%)” value [7] was 10%. The “Population Mitotic Cells (%)” value [7] was 63%, the “Population Normal (%)” value [7] was 96% and the “Population Pyknosed Nuclei (%)” value [7] was 11%. For the same compound, the “Population Tubulin-Different-Phenotype (%)” value [7] was 34%, the “Total Cell Count” value [7] was 203 and the “Population Apoptotic (%)” value [8] was 30%. For the same compound, the “Population Fragmented Nuclei (%)” value [8] was 29%, the “Population Healthy Nuclei (%)” value [8] was 48% and the “Population Hoechst High Intensity Objects (%)” value [8] was 2%. For the same compound, the “Population Membrane Permeable-Phenotype (%)” value [8] was 6%, the “Population Mitochondria Different-Phenotype (%)” value [8] was 4% and the “Population Mitotic Cells (%)” value [8] was 70%. For the same compound, the “Population Normal (%)” value [8] was 97%, the “Population Pyknosed Nuclei (%)” value [8] was 22% and the “Population Tubulin-Different-Phenotype (%)” value [8] was 52%. For the same compound, the “Total Cell Count” value [8] was 139, the “Population Apoptotic (%)” value [9] was 58% and the “Population Fragmented Nuclei (%)” value [9] was 26%. For the same compound, the “Population Healthy Nuclei (%)” value [9] was 49%, the “Population Hoechst High Intensity Objects (%)” value [9] was 2% and the “Population Membrane Permeable-Phenotype (%)” value [9] was 2%. For the same compound, the “Population Mitochondria Different-Phenotype (%)” value [9] was 2%, the “Population Mitotic Cells (%)” value [9] was 41% and the “Population Normal (%)” value [9] was 97%. For the same compound, the “Population Pyknosed Nuclei (%)” value [9] was 24%, the “Population Tubulin-Different-Phenotype (%)” value [9] was 27% and the “Total Cell Count” value [9] was 149. For the same compound, the “Population Apoptotic (%)” value [10] was 50%, the “Population Fragmented Nuclei (%)” value [10] was 36% and the “Population Hoechst High Intensity Objects (%)” value [10] was 4%. The “Population Membrane Permeable-Phenotype (%)” value [10] was 7%, the “Population Mitochondria Different-Phenotype (%)” value [10] was 4% and the “Population Mitotic Cells (%)” value [10] was 50%. The “Population Normal (%)” value [10] was 95%, the “Population Pyknosed Nuclei (%)” value [10] was 13% and the “Population Tubulin-Different-Phenotype (%)” value [10] was 46%. The “Total Cell Count” value [10] was 137, the “Population Apoptotic (%)” value [11] was 47% and the “Population Fragmented Nuclei (%)” value [11] was 18%. The “Population Healthy Nuclei (%)” value [11] was 72%, the “Population Hoechst High Intensity Objects (%)” value [11] was 6% and the “Population Membrane Permeable-Phenotype (%)” value [11] was 0%. For the same compound, the “Population Mitochondria Different-Phenotype (%)” value [11] was 15%, the “Population Mitotic Cells (%)” value [11] was 52% and the “Population Normal (%)” value [11] was 93%. The “Population Pyknosed Nuclei (%)” value [11] was 9%, the “Population Tubulin-Different-Phenotype (%)” value [11] was 47% and the “Total Cell Count” value [11] was 195. For the same compound, the “Population Apoptotic (%)” value [12] was 63%, the “Population Fragmented Nuclei (%)” value [12] was 31% and the “Population Healthy Nuclei (%)” value [12] was 52%. The “Population Membrane Permeable-Phenotype (%)” value [12] was 6%, the “Population Mitochondria Different-Phenotype (%)” value [12] was 6% and the “Population Mitotic Cells (%)” value [12] was 36%. For the same compound, the “Population Pyknosed Nuclei (%)” value [12] was 15%, the “Population Tubulin-Different-Phenotype (%)” value [12] was 54% and the “Total Cell Count” value [12] was 129.
